Read-outs that look alike come from different tables or passages of the source. Each block holds one compound with its values, some of them ahead of it. Peptide text beside a SMILES is read from it.
What was measured:
[1] = molecular target: WDR5 (Homo sapiens, UniProt P61964); test: Fluorescence-polarization; type: binding; conditions: for decrease in binding affinity to WDR5 (times) compared to ARA (Ac-ARA-NH2) / improvement in binding affinity to WDR5 (times more potent) compared to ARA (Ac-ARA-NH2): relative to ARA peptide; for weakening of binding to WDR5 (times) compared to Val and Abu at Ala1: relative to Val and Abu
[2] = molecular target: MLL1 core complex (MLL1/WDR5/RbBP5/ASH2L) (Homo sapiens, UniProt P61964); test: In vitro H3K4 histone methyltransferase; type: biochemical; conditions: for inhibition of MLL1 HMT activity, result in words: up to 400 μM
[3] = test system: KOPN8 cells; test: Cell growth, CellTiter-Glo Luminescent Cell Viability Assay; type: cell-based; conditions: 7 days
Outline: (§1)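 Cells grown in RPMI 1640 with 10% FBS and penicillin-streptomycin at 37 °C, 5% CO2. Seeded at 5 × 10^5 cells per well and exposed to test compound or 0.2% DMSO vehicle for 7 days. Medium was changed and compound resupplied every 2 days. CellTiter-Glo reagent added, 2 min shaking to lyse, 10 min at room temperature, then luminescence read.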

[4] = test system: GAPDH; test: qRT-PCR analysis of GAPDH; type: cell-based; conditions: 96 h, MLL1-AF9 transduced murine cells
Outline: (§2)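 Murine bone marrow cells transduced with MLL1-AF9 were exposed for 96 h to test compound (25 or 50 μM), a control compound (50 μM) or mock, all at 0.2% final DMSO. Total RNA was extracted (Trizol plus column kit) and cDNA made by random priming. SYBR real-time PCR used gene-specific primers for HoxA9, Meis1 and GAPDH. Expression is relative to mock after normalizing to GAPDH or total input RNA; unpaired t test versus mock.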

[5] = test system: K562 cells; test: Annexin V-propidium iodide apoptosis assay; type: cell-based; conditions: K562, up to 50 μM, 96 h
[6] = test system: HoxA9; test: qRT-PCR analysis of HoxA9 expression in MLL1-AF9 transduced bone marrow cells; type: cell-based; conditions: 96 h, MLL1-AF9 transduced murine cells
Outline: as §2

[7] = test system: MV4;11 cells; test: Cell growth, CellTiter-Glo Luminescent Cell Viability Assay; type: cell-based; conditions: 7 days
Outline: as §1

[8] = test system: Meis-1; test: qRT-PCR analysis of Meis-1 expression in MLL1-AF9 transduced bone marrow cells; type: cell-based; conditions: 50 μM, 96 h, MLL1-AF9 transduced murine cells
Outline: as §2

[9] = test system: K562 cells; test: Cell growth, CellTiter-Glo Luminescent Cell Viability Assay; type: cell-based; conditions: 7 days
Outline: as §1

[10] = test system: MV4;11 cells; test: Annexin V-propidium iodide apoptosis assay; type: cell-based; conditions: MV4;11, 50 μM, 96 h

- decrease in binding affinity to WDR5 (times) compared to ARA (Ac-ARA-NH2) [1]: 3–6
SMILES: CC(=O)N[C@@H](Cc1c[nH]cn1)C(=O)N[C@@H](CCCNC(=N)N)C(=O)N[C@@H](C)C(N)=O [Compound 1g] (Ac-His-Arg-Ala-NH2)

- improvement in binding affinity to WDR5 (times more potent) compared to ARA (Ac-ARA-NH2) [1]: 20
SMILES: CC[C@H](NC(=O)[C@H](CCCNC(=N)N)NC(=O)[C@H](C)NC(C)=O)C(N)=O [Compound 3b]

- decrease in binding affinity to WDR5 (times) compared to ARA (Ac-ARA-NH2) [1]: > 100
- inhibition of MLL1 HMT activity, result in words [2]: fail to inhibit the MLL1 HMT activity
SMILES: CC(=O)NCC(=O)N[C@@H](CCCNC(=N)N)C(=O)N[C@@H](C)C(N)=O [Compound 1a] (Ac-Gly-Arg-Ala-NH2)

- decrease in binding affinity to WDR5 (times) compared to ARA (Ac-ARA-NH2) [1]: 5
- weakening of binding to WDR5 (times) compared to Val and Abu at Ala1 [1]: approximately 10
SMILES: CC(=O)N[C@H](C(=O)N[C@@H](CCCNC(=N)N)C(=O)N[C@@H](C)C(N)=O)[C@@H](C)O [Compound 1j] (Ac-Thr-Arg-Ala-NH2)

- decrease in binding affinity to WDR5 (times less potent) compared to 3c ([1]; relative to 3c): 15
SMILES: CC(=O)N[C@H](C(=O)N[C@@H](CCCNC(=N)N)C(=O)N[C@H](C(N)=O)C(C)C)C1CCCC1 [Compound 4i]

- times more potent than 3c in binding to WDR5 ([1]; relative to 3c): 5
SMILES: CCC(CC)(NC(C)=O)C(=O)N[C@@H](CCCNC(=N)N)C(=O)N[C@H](C(N)=O)C(C)C [Compound 4f]

- decrease in binding affinity to WDR5 (times) compared to ARA (Ac-ARA-NH2) [1]: > 100
SMILES: CC(=O)N[C@@H](C)C(=O)N[C@@H](CCCNC(=N)N)C(=O)N[C@@H](CCC(=O)O)C(N)=O [Compound 3j] (Ac-Ala-Arg-Glu-NH2)

- IC50 [1]: > 300 µM
- Ki [1]: > 65 µM
- binding to WDR5, result in words ([1]; FP-based competitive binding): inactive
SMILES: CC(=O)N[C@@H](C)C(=O)N[C@@H](CCCCN)C(=O)N[C@@H](C)C(N)=O [Compound 2c] (Ac-Ala-Lys-Ala-NH2)

- binding to WDR5, result in words ([1]; FP-based competitive binding): fails to bind to WDR5
- inhibition of MLL1 HMT activity, result in words [2]: fail to inhibit the MLL1 HMT activity
SMILES: CC(=O)N[C@@H](C)C(=O)N[C@@H](CCCNC(N)=O)C(=O)N[C@@H](C)C(N)=O [Compound 2d]

- improvement in binding affinity to WDR5 (times more potent) compared to ARA (Ac-ARA-NH2) [1]: 2
SMILES: CC[C@H](NC(C)=O)C(=O)N[C@@H](CCCNC(=N)N)C(=O)N[C@@H](C)C(N)=O [Compound 1b]

- improvement in binding affinity to WDR5 (times more potent) compared to ARA (Ac-ARA-NH2) [1]: 2
SMILES: CC(=O)N[C@H](C(=O)N[C@@H](CCCNC(=N)N)C(=O)N[C@@H](C)C(N)=O)C(C)C [Compound 1c] (Ac-Val-Arg-Ala-NH2)

- IC50 [2]: 141 ± 52 µM
SMILES: CC(=O)N[C@@H](C)C(=O)N[C@@H](CCCNC(=N)N)C(=O)N[C@@H](C)C(N)=O [ARA, Ac-ARA-NH2] (Ac-Ala-Arg-Ala-NH2)

- Ki ([1]; read-out: Ki ± SD, binding affinity to WDR5, FP-based competitive binding): < 0.001 µM
SMILES: CCC(CC)(NC(=O)C(C)C)C(=O)N[C@@H](CCCNC(=N)N)C(=O)NC1(C(=O)NC(c2ccc(Cl)cc2)c2ccc(Cl)cc2)CCCC1 [MM-103]

- improvement in binding affinity to WDR5 (times more potent) compared to ARA (Ac-ARA-NH2) [1]: 5
SMILES: CC(=O)N[C@@H](C)C(=O)N[C@@H](CCCNC(=N)N)C(=O)N[C@H](C(N)=O)C(C)C [Compound 3c] (Ac-Ala-Arg-Val-NH2)

- reduction of binding affinity to WDR5 (fold) compared to 3b ([1]; relative to 3b): 3
- improvement in binding affinity to WDR5 (times more potent) compared to ARA (Ac-ARA-NH2) [1]: 5
SMILES: CC(=O)N[C@@H](C)C(=O)N[C@@H](CCCNC(=N)N)C(=O)N[C@H](C(N)=O)[C@@H](C)O [Compound 3i] (Ac-Ala-Arg-Thr-NH2)

- IC50 [1]: > 300 µM
- Ki [1]: > 65 µM
- binding to WDR5, result in words ([1]; FP-based competitive binding): complete loss of binding
SMILES: CCCC[C@H](NC(=O)[C@H](C)NC(C)=O)C(=O)N[C@@H](C)C(N)=O [Compound 2a]

- decrease in binding affinity to WDR5 (times less potent) compared to 3c ([1]; relative to 3c): 50
SMILES: CC(=O)N[C@H](C(=O)N[C@@H](CCCNC(=N)N)C(=O)N[C@H](C(N)=O)C(C)C)c1ccccc1 [Compound 4j]

- decrease in binding affinity to WDR5 (times) compared to ARA (Ac-ARA-NH2) [1]: 3–6
- inhibition of MLL1 HMT activity, result in words [2]: fail to inhibit the MLL1 HMT activity
SMILES: CC(=O)N[C@@H](Cc1ccccc1)C(=O)N[C@@H](CCCNC(=N)N)C(=O)N[C@@H](C)C(N)=O [Compound 1h] (Ac-Phe-Arg-Ala-NH2)

- decrease in binding affinity to WDR5 (times) compared to ARA (Ac-ARA-NH2) [1]: 3
SMILES: CC(=O)N[C@@H](CS)C(=O)N[C@@H](CCCNC(=N)N)C(=O)N[C@@H](C)C(N)=O [Compound 1d] (Ac-Cys-Arg-Ala-NH2)

- IC50 [1]: > 300 µM
- Ki [1]: > 65 µM
- binding to WDR5, result in words ([1]; FP-based competitive binding): complete loss of binding
SMILES: CC(=O)N[C@@H](C)C(=O)N[C@@H](CCCN)C(=O)N[C@@H](C)C(N)=O [Compound 2b]

- decrease in binding affinity to WDR5 (times) compared to ARA (Ac-ARA-NH2) [1]: 3
SMILES: CC(=O)N[C@@H](C)C(=O)N[C@@H](CCCNC(=N)N)C(=O)N[C@@H](CO)C(N)=O [Compound 3h] (Ac-Ala-Arg-Ser-NH2)

- decrease in binding affinity to WDR5 (times) compared to ARA (Ac-ARA-NH2) [1]: > 10
SMILES: CC(=O)N[C@@H](C)C(=O)N[C@@H](CCCNC(=N)N)C(=O)NCC(N)=O [Compound 3a] (Ac-Ala-Arg-Gly-NH2)

- decrease in binding affinity to WDR5 (times) compared to ARA (Ac-ARA-NH2) [1]: 5
- weakening of binding to WDR5 (times) compared to Val and Abu at Ala1 [1]: approximately 10
SMILES: CC(=O)N[C@@H](CO)C(=O)N[C@@H](CCCNC(=N)N)C(=O)N[C@@H](C)C(N)=O [Compound 1i] (Ac-Ser-Arg-Ala-NH2)

SMILES: CCC(CC)(NC(=O)C(C)C)C(=O)N[C@@H](CCCN=C(N)N)C(=O)NC1(C(=O)NC(c2ccc(F)cc2)c2ccc(F)cc2)CCCC1 [MM-102]
- cell growth inhibition, in words ([3]; KOPN8, 75 μM): completely inhibits cell growth
- IC50 ([3]; read-out: cell growth inhibition IC50, KOPN8 (MLL1-ENL)): 25 µM
- effect on expression of GAPDH, in words [4]: did not affect the expression of GAPDH
- improvement in binding affinity to WDR5 (times more potent) compared to ARA (Ac-ARA-NH2) [1]: > 200
- cells undergoing cell death [5]: < 10%
- reduction in HoxA9 gene expression compared with Mock ([6]; 25 μM): Approximately 50%
- reduction in HoxA9 gene expression compared with Mock ([6]; 50 μM): ~70%
- cell growth inhibition, in words ([7]; MV4;11, 75 μM): completely inhibits cell growth
- IC50 ([7]; read-out: cell growth inhibition IC50, MV4;11 (MLL1-AF4)): 25 µM
- decrease in Meis-1 expression [8]: 40%
- effect on cell growth, in words ([9]; K562 (BCR-ABL, no MLL1 fusion), up to 50 μM): no effect
- effect on cell growth, in words ([9]; K562, 75 μM): minimal effect
- cells undergoing cell death [10]: > 75%

Source: PMC5180416 (Journal of the American Chemical Society, 2012)
